The MIC80 is an inhibitory concentration at the 80% level, which refers to growth in some studies and to a panel of isolates in others.

Holding throughout (assay type): functional
In test [1] the test system is Candida albicans. In words: Antifungal activity against Candida albicans SC5314 by micro-broth dilution method. The method, boiled down: (§1)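 MIC80 determined by broth microdilution following NCCLS methods. C. albicans SC5314 and Y0109 and C. neoformans BLS108 served as quality-control strains and were included in every assay. Fluconazole, itraconazole, voriconazole and amphotericin B were run as positive controls.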
In general terms: Broth dilution looks for growth in wells or tubes with falling amounts of substance.

The subject of another test is Kluyveromyces marxianus. Description: Antifungal activity against Candida kefyr by micro-broth dilution method.
For test [2], the system named is Candida albicans. Description: Antifungal activity against Candida albicans Y0109 by micro-broth dilution method. The gist of the method:
as §1

The test system of another test is Trichophyton rubrum. In words: Antifungal activity against Trichophyton rubrum by micro-broth dilution method. The gist of the method: as §1
A further test relates to Candida parapsilosis. In words: Antifungal activity against Candida parapsilosis by micro-broth dilution method. As to conditions: Lodderomyces parapsilosis. The gist of the method: as §1
The next test concerns Aspergillus fumigatus. In words: Antifungal activity against Aspergillus fumigatus by micro-broth dilution method. The gist of the method:
as §1

The next test deals with Candida tropicalis. Description: Antifungal activity against Candida tropicalis by micro-broth dilution method. The gist of the method: as §1
The next test has as its system Cryptococcus neoformans. Description: Antifungal activity against Cryptococcus neoformans BLS108 by micro-broth dilution method. The gist of the method:
as §1

≈ marks a conversion by molar mass, not a printed value.

On to `O=C(/C=C/c1ccc(Cl)cc1)Nc1ccc(-n2cnn(CC(O)(Cn3cncn3)c3ccc(F)cc3F)c2=O)cc1` (single isomer, unassigned), for which the MIC80 in the test on Candida albicans [1] is 4 µg/mL (≈ 6.92 µM); against Kluyveromyces marxianus, above 64 µg/mL; against Candida albicans [2], 16 µg/mL (≈ 27.7 µM); with Trichophyton rubrum, above 64 µg/mL; with Candida parapsilosis, above 64 µg/mL; with Aspergillus fumigatus, above 64 µg/mL. In addition, the MIC80 against Candida tropicalis and with Cryptococcus neoformans was above 64 µg/mL each time.
In the case of `N#Cc1cccc(/C=C/C(=O)Nc2ccc(-n3cnn(CC(O)(Cn4cncn4)c4ccc(F)cc4F)c3=O)cc2)c1` (single isomer, unassigned), the MIC80 in the test on Candida albicans [1] was 16 µg/mL (≈ 28.1 µM); in the test on Kluyveromyces marxianus, above 64 µg/mL; with Candida albicans [2], 16 µg/mL (≈ 28.1 µM); in the test with Trichophyton rubrum it was above 64 µg/mL; with Candida parapsilosis, 16 µg/mL (≈ 28.1 µM); in the test with Aspergillus fumigatus it was above 64 µg/mL. The MIC80 against Candida tropicalis was 64 µg/mL (≈ 113 µM); with Cryptococcus neoformans, above 64 µg/mL.
`O=C(/C=C/c1ccc([N+](=O)[O-])cc1)Nc1ccc(-n2cnn(CC(O)(Cn3cncn3)c3ccc(F)cc3F)c2=O)cc1` (single isomer, unassigned): the MIC80 in the test with Candida albicans [1] was above 64 µg/mL; in the test on Kluyveromyces marxianus it was above 64 µg/mL; against Candida albicans [2], above 64 µg/mL; in the test with Trichophyton rubrum it was above 64 µg/mL; with Candida parapsilosis it was 1 µg/mL (≈ 1.7 µM); against Aspergillus fumigatus, above 64 µg/mL. Besides, the MIC80 in the test with Candida tropicalis and against Cryptococcus neoformans was above 64 µg/mL throughout.

For the origin of these results see ChEMBL document CHEMBL1806394, “Synthesis, in vitro evaluation and molecular docking studies of new triazole derivatives as antifungal agents” (2011).
